Assay type in all cases: functional, organism-based
Assay [1] has as its system Human immunodeficiency virus 1. Kind of assay: Antiviral activity against HIV1 H1122 in human MT2 cells assessed as inhibition of virus-induced cytopathic effect by XTT assay. Particulars: Human immunodeficiency virus 1, MT2. Summed up: (§1)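 Peptide samples dissolved in 100% DMSO or H2O-DMSO (3:1), then diluted to test concentrations. Tested in an in vitro XTT tetrazolium-based cell assay for protection against the cytopathic effects of productive HIV-1 infection. EC50 is the concentration giving 50% protection, determined separately for each virus strain and target cell line pairing.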

The subject of assay [2] is Human immunodeficiency virus 1. Kind of assay: Antiviral activity against HIV1 N119 in human CEM-SS cells assessed as inhibition of virus-induced cytopathic effect by XTT assay. Particulars: Human immunodeficiency virus 1, CEM-SS. A digest of the protocol: as §1
The subject of assay [3] is Human immunodeficiency virus 1. Put plainly: Antiviral activity against HIV1 G in human CEM-SS cells assessed as inhibition of virus-induced cytopathic effect by XTT assay. Particulars: Human immunodeficiency virus 1, CEM-SS. Summed up:
as §1

Assay [4] relates to Human immunodeficiency virus 1. Put plainly: Antiviral activity against HIV1 214 in human CEM-SS cells assessed as inhibition of virus-induced cytopathic effect by XTT assay. Particulars: Human immunodeficiency virus 1, CEM-SS. Summed up: as §1
Assay [5] deals with Human immunodeficiency virus 1. Put plainly: Antiviral activity against HIV1 3B in human MT2 cells assessed as inhibition of virus-induced cytopathic effect by XTT assay. Particulars: Human immunodeficiency virus 1, 3B. Summed up: as §1
In assay [6] the test system is Human immunodeficiency virus 1. Kind of assay: Antiviral activity against HIV1 RF in human CEM-SS cells assessed as inhibition of virus-induced cytopathic effect by XTT assay. Particulars: Human immunodeficiency virus 1, RF. A digest of the protocol:
as §1

The test system of assay [7] is Human immunodeficiency virus 1. Put plainly: Antiviral activity against HIV1 A17 in human MT2 cells assessed as inhibition of virus-induced cytopathic effect by XTT assay. Particulars: Human immunodeficiency virus 1, A17, MT2. A digest of the protocol:
as §1

Assay [8] concerns Human immunodeficiency virus 1. Kind of assay: Antiviral activity against HIV1 205 in human CEM-SS cells assessed as inhibition of virus-induced cytopathic effect by XTT assay. Particulars: Human immunodeficiency virus 1, CEM-SS. A digest of the protocol:
as §1

In assay [9] the test system is Human immunodeficiency virus 1. Kind of assay: Antiviral activity against HIV1 3B in human CEM-SS cells assessed as inhibition of virus-induced cytopathic effect by XTT assay. Particulars: Human immunodeficiency virus 1, 3B. Summed up:
as §1

In assay [10] the test system is Human immunodeficiency virus 1. Kind of assay: Antiviral activity against HIV1 SK1 in human CEM-SS cells assessed as inhibition of virus-induced cytopathic effect by XTT assay. Particulars: Human immunodeficiency virus 1, CEM-SS. A digest of the protocol:
as §1

The test system of assay [11] is Human immunodeficiency virus 1. Put plainly: Antiviral activity against HIV1 G9106 in human MT2 cells assessed as inhibition of virus-induced cytopathic effect by XTT assay. Particulars: Human immunodeficiency virus 1, G9106, MT2. Summed up: as §1

Positions of bridges follow the written chain, without caps; N, C: chain ends. Residues, ends and D or L forms follow the SMILES beside them.

On to `CC[C@H](C)[C@@H]1NC(=O)[C@@H]2CSSC[C@@H]3NC(=O)[C@H](C(C)C)NC(=O)[C@H](CCCCN)NC(=O)[C@H](CO)NC(=O)[C@H](CCCCN)NC(=O)[C@@H]4CSSC[C@H](NC(=O)[C@H](CO)NC(=O)[C@H](CCC(=O)O)NC(=O)CNC(=O)[C@H](CSSC[C@H](NC(=O)CNC(=O)[C@H](C)NC(=O)[C@H](C(C)C)NC(=O)[C@H](CO)NC(=O)[C@H]([C@@H](C)O)NC1=O)C(=O)N[C@@H](CO)C(=O)N4)NC(=O)[C@@H]1CCCN1C(=O)[C@H]([C@@H](C)CC)NC(=O)CNC(=O)[C@H](CC(N)=O)NC(=O)[C@H](CCCNC(=N)N)NC(=O)[C@H](Cc1ccc(O)cc1)NC3=O)C(=O)N[C@@H](C(C)C)C(=O)N[C@@H](Cc1ccccc1)C(=O)N[C@@H]([C@@H](C)CC)C(=O)N1CCC[C@H]1C(=O)N2` [CIRCULIN C] (cyclo(AGCSCKSKVCYRNGIPCGESCVFIPCITSV); disulfide 3-17, 5-21, 10-26), for which the EC50 in assay [1] was found to be 48 nM; in [2], 241 nM; in assay [3] it was 111 nM; in [4], 213 nM; in assay [5], 200 nM; in assay [6], 165 nM. For the same compound, the EC50 in assay [7] was found to be 247 nM; in assay [8], 155 nM; in assay [9], 73 nM; in assay [10] it was 51 nM; in assay [11] it was 67 nM.

On to `CC[C@H](C)[C@@H]1NC(=O)[C@H](CCCCN)NC(=O)[C@H](CC(=O)O)NC(=O)[C@H](Cc2cnc[nH]2)NC(=O)[C@H](Cc2ccc(O)cc2)NC(=O)[C@@H]2CSSC[C@@H]3NC(=O)[C@@H]4CCCN4C(=O)[C@H]([C@@H](C)CC)NC(=O)[C@H](Cc4c[nH]c5ccccc45)NC(=O)[C@H](C(C)C)NC(=O)[C@@H]4CSSC[C@H](NC(=O)[C@H](CCCCN)NC(=O)[C@H](CSSC[C@H](NC(=O)[C@@H]5CCCN5C1=O)C(=O)NCC(=O)N[C@@H](CCC(=O)O)C(=O)N[C@@H](CO)C(=O)N4)NC(=O)[C@H](CC(N)=O)NC(=O)[C@H](Cc1ccccc1)NC(=O)[C@H](C(C)C)NC(=O)[C@H](CO)NC(=O)[C@H]([C@@H](C)O)NC(=O)[C@H](CC(C)C)NC3=O)C(=O)N[C@@H](CCC(=O)O)C(=O)N[C@@H](CC(N)=O)C(=O)N[C@@H](CCCCN)C(=O)N[C@@H](C(C)C)C(=O)N2` [CIRCULIN E] (cyclo(CENKVCYHDKIPCGESCVWIPCLTSVFNCK); disulfide 1-17, 6-22, 13-29), for which the EC50 in assay [1], in assay [2], in [3], in assay [4], in assay [5] and in assay [6] was 50 nM throughout. The EC50 in [7], in [8], in [10] and in assay [11] was 50 nM throughout.

With `CC[C@H](C)[C@@H]1NC(=O)[C@H](C)NC(=O)[C@H](C)NC(=O)[C@H](CO)NC(=O)[C@H]([C@@H](C)CC)NC(=O)[C@@H]2CSSC[C@@H]3NC(=O)[C@H](C(C)C)NC(=O)[C@H](CCCCN)NC(=O)[C@H](CC(N)=O)NC(=O)[C@H](CCCCN)NC(=O)[C@@H]4CSSC[C@H](NC(=O)[C@H](CO)NC(=O)[C@H](CCC(=O)O)NC(=O)CNC(=O)[C@H](CSSC[C@H](NC(=O)CNC1=O)C(=O)N[C@@H](CO)C(=O)N4)NC(=O)[C@@H]1CCCN1C(=O)[C@H]([C@@H](C)CC)NC(=O)[C@H](C)NC(=O)[C@H](CCCNC(=N)N)NC(=O)[C@H](Cc1ccc(O)cc1)NC3=O)C(=O)N[C@@H](C(C)C)C(=O)N[C@@H](Cc1c[nH]c3ccccc13)C(=O)N[C@@H]([C@@H](C)CC)C(=O)N1CCC[C@H]1C(=O)N2` [CIRCULIN F] (cyclo(AAIGCSCKNKVCYRAIPCGESCVWIPCIS); disulfide 5-18, 7-22, 12-27), the EC50 in assay [1], in assay [2], in assay [3], in assay [4], in [5] and in [6] was 50 nM each time. Further, the EC50 in assay [7], in assay [8], in [10] and in assay [11] was 50 nM throughout.

For the origin of these results see ChEMBL document CHEMBL1155671, “New circulin macrocyclic polypeptides from Chassalia parvifolia” (J Nat Prod, 2000).
